# In the library only some 1.4% were active in any assay of this set; here they are far more common.
# GSK3 alpha inh – inhibitors of human GSK-3 alpha kinase. P49840. ADP-Glo luminescence, 60 min. inhibition, % at 10 µM. hit rate 0.1% among 320,000. AID 2650;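 active = more than half of replicates show inhibition above 20%; inconclusive = some but at most half of replicates above 20% inhibition; inactive = no replicate shows inhibition above 20%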;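 also: GST-tagged GSK-3 alpha with peptide substrate and 25 µM ATP; 0% = DMSO neutral wells and 100% = GW8510 positive control wells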
# Env fusion inh – inhibitors of HIV Env-mediated cell fusion; HeLa-JRFL Env/CEM21 cell fusion, luciferase; inhibition, % at 12.3 µM; hit rate 1.1% among 360,000;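 active = mean replicate inhibition score of at least 50 and every replicate individually at or above 50; inconclusive = only one of the two criteria met; inactive = mean below 50 and not all replicates reaching 50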;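 also: 0% = plate neutral controls and 100% = maraviroc near 300 nM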
# INS-1E GSIS act – GLuc luminescence reporter in INS-1E cells, primary screen for activators of glucose-dependent secretion of insulin | INS-1E GLuc reporter insulin secretion, 2-3 h | hit rate 0.61% among 370,000 | activation, % at 16.6 µM | AID 743287;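 active = lowest replicate activation of at least 40%, so every replicate reaches that level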;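 also: 0% = median of neutral control wells and 100% = median of IBMX positive control wells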
# STK33 inh – human STK33 kinase inhibition. Q9BYT3. purified STK33, MBP phosphorylation, ADP-Glo luminescence. inhibition, % at 10 µM. hit rate 0.073% among 320,000;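 active = inhibition at or above 25%, using the most active replicate where run in duplicate; inactive = inhibition below 25%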
# Target sequence (Q9BYT3 whole entry, looked up): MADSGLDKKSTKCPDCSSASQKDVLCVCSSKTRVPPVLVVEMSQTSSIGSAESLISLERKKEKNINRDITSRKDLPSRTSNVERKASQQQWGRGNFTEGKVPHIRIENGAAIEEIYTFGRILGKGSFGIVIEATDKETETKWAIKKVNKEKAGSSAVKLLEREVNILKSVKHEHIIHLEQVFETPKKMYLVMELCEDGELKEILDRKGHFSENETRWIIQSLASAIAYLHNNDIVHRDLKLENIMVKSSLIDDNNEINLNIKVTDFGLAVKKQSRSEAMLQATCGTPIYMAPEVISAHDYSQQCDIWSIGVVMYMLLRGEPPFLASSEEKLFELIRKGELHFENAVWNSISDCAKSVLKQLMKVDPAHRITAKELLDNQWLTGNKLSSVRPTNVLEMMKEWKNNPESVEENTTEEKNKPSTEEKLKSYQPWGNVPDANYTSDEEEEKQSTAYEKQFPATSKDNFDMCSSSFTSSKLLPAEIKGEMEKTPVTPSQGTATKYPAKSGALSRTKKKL
# GSK3B inh – blocks human GSK3beta kinase activity; GST-GSK3beta kinase, ADP-Glo luminescence, 60 min; stronger effect = lower value; activity score (negative = inhibition), % at 10 µM; hit rate 0.038% among 300,000; AID 2097;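 active = more than half of replicate wells score below -50%, meaning over 50% inhibition versus plate controls; inconclusive = some replicates but at most half score below -50%; inactive = no replicate scores below -50%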;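 also: 0% = median DMSO wells and -100% = median GW8510 positive control wells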
#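 Test system: GST-fused GSK3beta enzyme, cell-free | Quantity: 1.6 ng GST-GSK3beta enzyme per well | Reagent: 25 µM ATP with peptide substrate | Schedule: 60 min enzyme reaction, room temperature | Signal: Luminescent ADP-Glo measurement of ADP formed | Read-out basis: Score relative to plate controls | Control set: DMSO and 20 µM GW8510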
# CDK5 p35 inh – CDK5/p35 (human) kinase inhibition | Recombinant CDK5/p35, ADP-Glo luminescence, 60 min | inhibition, % at 10 µM | hit rate 0.01% among 330,000 | AID 488839;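 active = highest replicate inhibition of at least 50% and at least 75% of replicates reaching 50%; inconclusive = only one of the two criteria met; inactive = both criteria failed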;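 also: plate controls were DMSO neutral control for no effect and GW8510 at 10 µM for full effect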
# An asterisk follows results filed as active; ? = inconclusive; . = no result given; + = active, no number; ! = not confirmed by another sample; [ ] = remark or other dose.
SMILES,GSK3 alpha inh,Env fusion inh,INS-1E GSIS act,STK33 inh,GSK3B inh,CDK5 p35 inh
CC(=O)N(C)C[C@@H]1Oc2ncc(-c3cccc(F)c3)cc2C(=O)N([C@@H](C)CO)C[C@@H]1C,.,-5.1[16.7 µM],15.9,.,.,.
O=C(Nc1cccc(C(F)(F)F)c1)c1csc([C@@H]2O[C@H](CO)[C@@H](O)[C@H]2O)n1,.,14.7,80.4*,.,.,.
O=C(Nc1cccc(S(=O)(=O)N2CCOCC2)c1)[C@@H]1CCCN1S(=O)(=O)c1ccc(Cl)cc1,6.6,61.8*,-15.7,-2.1,-11.5,0.7
CCCCC1(Cc2ccc([N+](=O)[O-])cc2)C(=O)N(c2ccccc2)N(c2ccccc2)C1=O,-1.9,132.8*,.,-1.3,3.1,0.0
COc1cc2c(OC(C)=O)c3c(c(-c4ccc5c(c4)OCO5)c2cc1OC)C(=O)OC3,6.5,.,.,-0.7,-0.8,0.4
C[C@@H]1CN([C@@H](C)CO)C(=O)c2cc(C#Cc3ccncc3)cnc2O[C@H]1CN(C)S(=O)(=O)c1ccccc1F,.,28.4[16.7 µM],-24.3,.,.,.
O=C(CCN1CCN(Cc2ccccc2)CC1)Nc1ccc(OCc2ccccc2)cc1,1.3,58.9*,.,-0.9,-0.1,-1.0
Cc1ccc(C(=O)OCC(=O)N2c3ccccc3NC(=O)C2(C)C)cc1S(=O)(=O)N1CCCCC1,-4.1,59.1*,15.5,0.1,.,1.8
COc1ccc(OC2C(=O)N(Cc3ccc4c(c3)OCO4)C2c2cccs2)cc1 (configuration not stated),3.1,68.1*,-23.5,0.7,4.3,0.5
C[C@@H]1CN([C@H](C)CO)C(=O)c2cc(NC(=O)C3CCCCC3)ccc2O[C@H]1CN(C)S(=O)(=O)c1ccccc1,.,18.0[16.7 µM],-7.9,.,.,.
CC1CCCN(C(=O)c2nn(C)c3c2CSc2ccccc2-3)C1 (configuration not stated),-0.1,-7.9,7.4,-0.9,0.5,-0.7
O=C(NC1CCCC1)C(c1ccc(F)cc1)N(Cc1ccccc1)C(=O)c1csnn1 (configuration not stated),-1.6,53.8,-28.7,-1.4,0.9,-3.0
Cc1ccc(S(=O)(=O)Nc2ccc3c(c2)C(=O)N([C@H](C)CO)C[C@@H](C)[C@@H](CN(C)Cc2ccc(-c4ccccc4)cc2)O3)cc1,.,59.7*[16.7 µM],4.0,.,.,.
c1ccc2c(N3CCCCC3)ncnc2c1,-4.6,69.9*,.,0.8,2.3,-0.4
COc1ccc(N2CC(NS(=O)(=O)c3cccs3)CC2=O)cc1OC (configuration not stated),-1.2,2.4,41.1*,-0.5,-1.0,0.6
Cc1ccc(S(=O)(=O)Nc2ccc3c(c2)CC(=O)N([C@H](C)CO)C[C@H](C)[C@H](CN(C)Cc2ccc(C(=O)O)cc2)O3)cc1,.,-4.1[16.7 µM],0.5,.,.,.
COc1ccc(C(=O)O/N=C(\N)c2ccccc2)cc1,32.2,-53.8,-13.0,25.8*,1.5,27.9
CC(C)C[C@H]1CNC(=S)N1CC1CCCN1C[C@H](Cc1ccc(O)cc1)N1C[C@H](Cc2ccccc2)N(CC2CCCCCC2)C1=S (some centres not stated),.,58.2*,8.6,.,.,-0.5
COc1ccc(-c2cn[nH]c2-c2ccc(OCc3ccc([N+](=O)[O-])cc3)cc2O)cc1OC,-1.9,-1.0,2.9,-1.3,3.0,-0.8
COc1cccc(C(C)(O)c2nc(-c3ccc(S(C)(=O)=O)cc3)cs2)c1 (configuration not stated),.,64.0*,.,.,.,.
COc1ccc(CCN2CC(=O)NC(=O)C2)cc1OC,.,-19.1,54.5*,.,.,.
CC1CN(S(=O)(=O)c2cc(C(=O)NC(C)c3cccnc3)ccc2Cl)CC(C)O1 (configuration not stated),-1.9,8.3,43.3*,-1.0,.,1.1
CC(=O)Nc1ccc(NC(=O)c2nc(S(=O)(=O)Cc3ccccc3)ncc2Cl)cc1,0.7,-7.9,59.8*,-0.2,-0.2,0.7
CC(=O)Nc1ccc(S(=O)(=O)N2CCC(C(=O)NCc3ccco3)CC2)cc1,3.0,-25.3,33.0,-0.8,-0.5,-0.3
C[C@@H]1CN([C@@H](C)CO)C(=O)c2cccc(N(C)C)c2O[C@@H]1CN(C)Cc1ccc(-c2ccccc2)cc1,.,-17.8[16.7 µM],8.7,.,.,.
SMILES,GSK3 alpha inh,Env fusion inh,INS-1E GSIS act,STK33 inh,GSK3B inh,CDK5 p35 inh
COC1=CC(=O)c2c(ccc3ncnc(N)c23)C1=O,.,76.2*,.,.,.,3.6
C/C(=N/NS(=O)(=O)c1ccc(CC(C)C)cc1)c1ccncc1,-2.5,64.8*,-23.3,-2.4,1.9,0.1
CCNC(=O)N(CC)C[C@H]1N[C@@](C)(C(=O)OC)[C@H]2C(=O)N(Cc3ccccc3)C(=O)[C@@H]12,0.0,-58.8,29.1,0.1,.,-0.5
O=C(Cn1c(=O)n(Cc2ccco2)c(=O)c2ccccc21)Nc1cccc(Cl)c1,-1.6,95.2*,-25.5,-0.3,2.9,1.3
CCCCCCCCCCOC(=O)Cn1c(COc2cccc(C)c2)[n+](C)c2ccccc21,21.5,25.6,171.4*,12.4,1.3,0.5
C/C(=N\OCC(=O)N/N=C/c1ccc(C)cc1O)c1cccs1,2.6,-47.9,.,0.4,-0.5,-0.9
COc1ccc(C(=O)O/N=C(\C)c2nccs2)cc1,0.9,6.4,.,4.9,-7.3,6.5
C[C@@H]1CN([C@H](C)CO)C(=O)Cc2cc(NS(=O)(=O)c3ccc(F)cc3)ccc2O[C@@H]1CN(C)S(=O)(=O)c1cccs1,.,17.2[16.7 µM],-3.0,.,.,.
COc1ccccc1S(=O)(=O)n1cc(Cc2ccccc2)c(N)n1,-2.4,78.9*,.,-0.3,-2.4,-0.1
CCN(CCNC(=O)C1CCN(Cc2nc(-c3cccc(Cl)c3)oc2C)CC1)c1ccccc1,-2.3,55.3*,.,-0.1,1.9,-1.8
COC(=O)C1=C(C)N(Cc2ccc(Cl)cc2)C(=S)NC1c1ccc(OC)cc1 (configuration not stated),.,84.1*,-3.8,.,.,.
O=S(=O)(c1ccc(NCCOCCO)nc1)N1CCCCC1,-0.4,-0.4,10.4,-1.2,.,0.6
COc1ccc(C2=NS(=O)(=O)N(C)C(C(=O)NCc3cccs3)=C2)cc1OC,-0.8,-20.9,18.5,-0.5,1.3,-0.4
CCc1cccc(NC(=O)C2CCCN2S(=O)(=O)c2ccc3c(c2)n(C)c(=O)c(=O)n3C)c1 (configuration not stated),-1.7,-5.0,45.8*,0.6,-0.9,2.5
CCNC(=S)NNC(=O)c1cc(-c2ccc(OC)cc2)nc2ccccc12,-4.8,-139.1,-9.9,6.8,-4.3,9.0
COc1ccc(-c2cnc3c(-c4ccc(F)cc4)cnn3c2N)cc1,-0.4,-84.3,-7.3,0.3,-0.4,-1.4
CCOc1ccccc1CNC(=O)Cn1ccc2cc(S(=O)(=O)N3CCCCCC3)ccc21,0.6,27.3,-24.5,-1.1,0.7,1.5
CN(c1ccc(C(=O)NCC2CCCO2)cc1)S(=O)(=O)c1ccc(Cl)cc1 (configuration not stated),.,-4.8,16.8,.,.,.
CC(C)CC#Cc1ccc2c(c1)O[C@@H](CN(C)Cc1ccccc1)[C@H](C)CN([C@H](C)CO)S2(=O)=O,.,6.3[16.7 µM],345.6*,.,.,.
O=C(c1ccccc1)N1CCSc2sccc2C1=O,.,66.4*,30.3,.,-5.1,-0.2

# Bioassay records: PubChem, Broad Institute
